According to ChEMBL document CHEMBL1765048 (J Med Chem, 2011):
Calls of active or inactive are those of the source. No cut-off for these calls is given here.

Legend:
D(1A) dopamine receptor = D(1A) dopamine receptor (Sus scrofa, UniProt P50130); assay: Displacement of [3H]SCH23390 from dopamine D1 receptor in porcine cerebral cortex after 60 mins; assay type: tissue-based
D(3) dopamine receptor [1] = target: T1, D(3) dopamine receptor (Homo sapiens, UniProt P35462); assay: Displacement of [3H]spiperone from human dopamine D3 receptor expressed in CHO cells after 60 mins; assay type: cell-based
T1 sequence (P35462 whole entry): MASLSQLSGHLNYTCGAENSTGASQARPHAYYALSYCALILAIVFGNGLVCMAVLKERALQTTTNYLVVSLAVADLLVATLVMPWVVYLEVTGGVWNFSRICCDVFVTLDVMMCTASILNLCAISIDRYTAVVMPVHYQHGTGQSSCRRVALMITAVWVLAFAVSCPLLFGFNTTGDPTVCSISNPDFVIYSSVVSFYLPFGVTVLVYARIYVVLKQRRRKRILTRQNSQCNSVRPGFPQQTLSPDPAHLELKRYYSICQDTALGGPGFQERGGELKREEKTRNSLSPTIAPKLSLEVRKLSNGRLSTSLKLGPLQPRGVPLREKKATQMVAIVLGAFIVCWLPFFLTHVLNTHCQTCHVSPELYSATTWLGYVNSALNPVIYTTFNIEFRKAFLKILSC
Outline: (§1)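 Incubated 60 min at 37 °C in sodium-free buffer: 50 mM Tris-HCl, 1 mM EDTA, 5 mM MgCl2, 0.1 mM DTT, bacitracin, trypsin inhibitor, pH 7.4. Ki by Cheng-Prusoff; 3-9 experiments in triplicate.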

D(4) dopamine receptor = target: T2, D(4) dopamine receptor (Homo sapiens, UniProt P21917); assay: Displacement of [3H]spiperone from human dopamine D4.4 receptor expressed in CHO cells after 60 mins; assay type: cell-based; outline: as §1
T2 sequence (P21917 whole entry): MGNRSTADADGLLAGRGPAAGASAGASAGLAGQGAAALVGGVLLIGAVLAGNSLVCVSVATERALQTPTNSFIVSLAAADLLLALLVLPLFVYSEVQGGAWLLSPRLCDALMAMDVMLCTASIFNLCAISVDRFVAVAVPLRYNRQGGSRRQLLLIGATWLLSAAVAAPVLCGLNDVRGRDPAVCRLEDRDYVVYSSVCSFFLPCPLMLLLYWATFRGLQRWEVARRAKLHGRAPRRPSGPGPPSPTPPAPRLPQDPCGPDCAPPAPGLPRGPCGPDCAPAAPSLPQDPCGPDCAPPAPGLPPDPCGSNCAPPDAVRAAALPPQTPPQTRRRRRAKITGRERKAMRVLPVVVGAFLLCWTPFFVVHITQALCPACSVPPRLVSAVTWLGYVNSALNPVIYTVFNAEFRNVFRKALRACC

D(2) dopamine receptor [2] = target: T3, D(2) dopamine receptor (Homo sapiens, UniProt P14416); assay: Displacement of [3H]spiperone from human dopamine D2short receptor expressed in CHO cells after 60 mins; assay type: cell-based; outline: as §1
T3 sequence (P14416 whole entry): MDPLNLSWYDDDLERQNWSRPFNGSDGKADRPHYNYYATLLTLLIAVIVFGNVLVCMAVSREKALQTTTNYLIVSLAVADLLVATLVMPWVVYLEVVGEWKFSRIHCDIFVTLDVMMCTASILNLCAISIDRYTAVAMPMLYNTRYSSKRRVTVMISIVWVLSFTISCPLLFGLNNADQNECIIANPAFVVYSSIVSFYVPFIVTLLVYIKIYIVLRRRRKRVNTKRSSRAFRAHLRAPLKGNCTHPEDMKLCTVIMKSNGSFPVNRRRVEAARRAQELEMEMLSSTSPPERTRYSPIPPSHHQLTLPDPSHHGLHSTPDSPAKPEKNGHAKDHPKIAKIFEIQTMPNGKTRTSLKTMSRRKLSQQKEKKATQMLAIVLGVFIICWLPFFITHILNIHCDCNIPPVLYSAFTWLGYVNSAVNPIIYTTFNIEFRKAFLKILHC

[3] = Displacement of [3H]prazosin from adrenergic alpha1 receptor in porcine cerebral cortex after 60 mins; assay type: tissue-based, Sus scrofa
D(2) dopamine receptor [4] = target: T3, D(2) dopamine receptor; assay: Displacement of [3H]spiperone from human dopamine D2long receptor expressed in CHO cells after 60 mins; assay type: cell-based; outline: as §1
D(3) dopamine receptor [5] = target: T1, D(3) dopamine receptor; assay: Displacement of [3H]spiperone from wild type human dopamine D3 receptor expressed in HEK293 cells after 60 mins; assay type: cell-based
Outline: (§2)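 Membranes from HEK293 cells transiently transfected with wild-type or mutant D3 were harvested at 48 h. KD and Bmax were set by [3H]spiperone saturation. Competition at 20-200 μg/mL protein for 1 h at 37 °C, ended by filtration on PEI-soaked GF/B filters, then scintillation counting. Ki by Cheng-Prusoff as mean ± SEM of 3-12 experiments in triplicate.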

D(3) dopamine receptor [6] = target: D(3) dopamine receptor (Homo sapiens, UniProt P35462, V87F); assay: Displacement of [3H]spiperone from human dopamine D3 receptor V2.61F mutant expressed in HEK293 cells after 60 mins; assay type: cell-based; outline: as §2
Chain of D(3) dopamine receptor (Homo sapiens, UniProt P35462, V87F) (P35462 as listed by the source V87F): as the sequence (P35462 whole entry) above, with G9S, V87F counted along it

Homo sapiens = species: Homo sapiens; assay: Selectivity ratio of Ki for human dopamine D3 receptor V2.61F mutant to Ki for wild type human dopamine D3 receptor
D(3) dopamine receptor [7] = target: T1, D(3) dopamine receptor; assay: Displacement of [3H]7-OH-DPAT from human dopamine D3 receptor expressed in CHO cells after 60 mins; assay type: cell-based
D(2) dopamine receptor [8] = target: T3, D(2) dopamine receptor; assay: Displacement of [3H]7-OH-DPAT from human dopamine D2long receptor expressed in CHO cells after 60 mins; assay type: cell-based
Outline: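 CHO membranes stably expressing D2long (200 μg protein/well) incubated with 1.0 nM [3H]7-OH-DPAT for 60 min at 37 °C. […] Ki from Cheng-Prusoff; 3-8 experiments in triplicate.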

D(2) dopamine receptor [9] = target: T3, D(2) dopamine receptor; assay: Agonist activity at human dopamine D2long receptor expressed in HEK293 cells co-expressing Galphao1 assessed as incorporation of [35S]GTPgammaS into Galphao1 after 30 mins by scintillation counting; assay type: functional, cell-based
Outline: (§3)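 Membranes from HEK293 cells transiently co-transfected with D2long and PTX-insensitive Gαo (receptor 1500 ± 50 fmol/mg), harvested 48 h post-transfection. Buffer: 20 mM Hepes, 10 mM MgCl2, 100 mM NaCl, 70 mg/L saponin, pH 7.4. Membranes (30-50 μg/mL protein), compound and 10 μM GDP preincubated 30 min at 37 °C, then 0.10 nM [35S]GTPγS added for 30 min at 37 °C. Reaction stopped by filtration and bound counts read.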

D(3) dopamine receptor [10] = target: D(3) dopamine receptor (Homo sapiens, UniProt P35462, D110E); assay: Displacement of [3H]spiperone from human dopamine D3 receptor D3.32E mutant expressed in HEK293 cells after 60 mins; assay type: cell-based; outline: as §2
Chain of D(3) dopamine receptor (Homo sapiens, UniProt P35462, D110E) (P35462 as listed by the source D110E): as the sequence (P35462 whole entry) above, with G9S, D110E counted along it

D(3) dopamine receptor [11] = target: T1, D(3) dopamine receptor; assay: Displacement of [3H]spiperone from human dopamine D3 receptor S5.42A mutant expressed in HEK293 cells after 60 mins; assay type: cell-based; outline: as §2
D(2) dopamine receptor [12] = target: T3, D(2) dopamine receptor; assay: Agonist activity at human dopamine D2long receptor expressed in CHO cells assessed as induction of [3H]thymidine incorporation after 2 hrs
D(3) dopamine receptor [13] = target: T1, D(3) dopamine receptor; assay: Displacement of [3H]spiperone from human dopamine D3 receptor H6.55A mutant expressed in HEK293 cells after 60 mins
D(2) dopamine receptor [14] = target: T3, D(2) dopamine receptor; assay: Agonist activity at human dopamine D2long receptor expressed in HEK293 cells co-expressing Galphai2 assessed as incorporation of [35S]GTPgammaS into Galphai2 after 30 mins by scintillation counting; assay type: functional, cell-based
Outline: as §3, with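 “PTX-insensitive Gαi2” for “PTX-insensitive Gαo”, “(receptor 4900” for “(receptor 1500”, “± 440” for “± 50”, “at 30” for “at 37”, “for 75” for “for 30”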

D(3) dopamine receptor [15] = target: D(3) dopamine receptor (Homo sapiens, UniProt P35462, S196A); assay: Displacement of [3H]spiperone from human dopamine D3 receptor S5.46A mutant expressed in HEK293 cells after 60 mins; assay type: cell-based; outline: as §2
Chain of D(3) dopamine receptor (Homo sapiens, UniProt P35462, S196A) (P35462 as listed by the source S196A): as the sequence (P35462 whole entry) above, with G9S, S196A counted along it

D(2) dopamine receptor [16] = target: T3, D(2) dopamine receptor; assay: Agonist activity at human dopamine D2long receptor expressed in CHO cells assessed as increase of forskolin-induced cAMP accumulation by bioluminescence assay
D(3) dopamine receptor [17] = target: T1, D(3) dopamine receptor; assay: Agonist activity at human dopamine D3 receptor expressed in CHO cells assessed as induction of [3H]thymidine incorporation after 2 hrs; assay type: functional, cell-based
Outline: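 CHO dhfr- cells stably expressing D3 receptor labeled with 0.02 μCi [3H]thymidine per well (specific activity […]) for 2 h after stimulation with compound. […] Operational model used to estimate τ.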

D(3) dopamine receptor [18] = target: T1, D(3) dopamine receptor; assay: Agonist activity at human dopamine D3 receptor expressed in HEK293 cells co-expressing Galphao1 assessed as incorporation of [35S]GTPgammaS into Galphao1 after 30 mins by scintillation counting; assay type: functional, cell-based
Outline: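 Membranes from HEK293 cells transiently transfected with D3 plus PTX-insensitive Gαo; expression 1100 fmol/mg. Buffer: 20 mM Hepes, 10 mM MgCl2, 100 mM NaCl, 70 mg/L saponin, pH 7.4. Membranes at 30-50 μg/mL, with compound and 10 μM GDP, preincubated 30 min at 37 °C. Then 0.10 nM [35S]GTPγS added for 30 min at 37 °C. Filtration, scintillation counting.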

D(2) dopamine receptor [19] = target: T3, D(2) dopamine receptor; assay: Antagonist activity at human dopamine D2long receptor expressed in CHO cells assessed as inhibition of forskolin-induced cAMP accumulation by bioluminescence assay; assay type: functional, cell-based
Outline: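 CHO cells stably expressing D2long, seeded at 5000 cells/well 24 h before assay and washed with PBS. Compounds added with 20 μM forskolin in serum-free medium containing 500 μM IBMX and 100 μM Ro 20-1724, pH 7.4, for 15 min at 25 °C. cAMP read by cAMP-Glo luminescence (PKA kinase reaction, then Kinase-Glo).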

Chain of D(1A) dopamine receptor (P50130 whole entry): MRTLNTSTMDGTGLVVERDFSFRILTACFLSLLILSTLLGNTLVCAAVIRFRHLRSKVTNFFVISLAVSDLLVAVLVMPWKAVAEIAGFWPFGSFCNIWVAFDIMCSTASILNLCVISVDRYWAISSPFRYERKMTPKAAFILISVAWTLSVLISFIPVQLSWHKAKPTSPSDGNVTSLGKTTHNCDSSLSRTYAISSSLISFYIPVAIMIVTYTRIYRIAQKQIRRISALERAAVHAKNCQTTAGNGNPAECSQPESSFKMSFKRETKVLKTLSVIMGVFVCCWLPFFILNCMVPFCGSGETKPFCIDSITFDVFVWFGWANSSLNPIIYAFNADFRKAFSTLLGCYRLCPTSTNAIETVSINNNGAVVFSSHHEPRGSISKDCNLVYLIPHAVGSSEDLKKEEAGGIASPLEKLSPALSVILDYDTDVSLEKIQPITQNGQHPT

Structure (SMILES)	Ki (D(1A) dopamine receptor) [nM]	Ki (D(3) dopamine receptor [1]) [nM]	Ki (D(4) dopamine receptor) [nM]	Ki (D(2) dopamine receptor [2]) [nM]	Ki [3] [nM]	Ki (D(2) dopamine receptor [4]) [nM]	Ki (D(3) dopamine receptor [5]) [nM]	Ki (D(3) dopamine receptor [6]) [nM]	Ratio Ki (Homo sapiens)	Ki (D(3) dopamine receptor [7]) [nM]	Ki (D(2) dopamine receptor [8]) [nM]	Ki (D(3) dopamine receptor [10]) [nM]	Ki (D(3) dopamine receptor [11]) [nM]	Ki (D(3) dopamine receptor [13]) [nM]	Ki (D(3) dopamine receptor [15]) [nM]	other results
CCCN(CCCCNC(=O)c1ccc(-c2ccccc2)cc1)C1CCn2nccc2C1 (racemic)	6800	0.71	59	77	520	150										
CCCN(CCC)C1Cc2ccccc2C1							230	350	1.5							
CCCN(CCCCNC(C)=O)C1Cc2ccccc2C1							410	330	0.8							
CCCCC(=O)NCCCCN(CCC)C1Cc2ccccc2C1							44	760	17							
CCCN(CCCCNC(=O)c1ccc(-c2ccccc2)cc1)C1Cc2cccn3ncc(c23)C1 (centres undefined)	1800	0.55	230	240	86	270										
CCCN(CCC)[C@@H]1CCn2nccc2C1	68000	2100	17000	53000	2900	55000				4300	57000					
CCCN(CCCCNC(=O)c1ccc(-c2ccccc2)cc1)[C@H]1CCn2nccc2C1		0.19				5.3	0.076	170	2200	0.027	1	850	2.3	0.98	0.058	EC50 (D(2) dopamine receptor [9]): 26 nM; EC50 (D(2) dopamine receptor [12]): 0.51 nM; EC50 (D(2) dopamine receptor [14]): 370 nM; EC50 (D(2) dopamine receptor [16]): 110 nM; EC50 (D(3) dopamine receptor [17]): 0.0028 nM; EC50 (D(3) dopamine receptor [18]): 0.056 nM
CCCN(CCCCNC(=O)c1ccc(-c2ccccc2)cc1)C1CCn2ncc(Cl)c2C1 (centres undefined)	3600	0.59	190	43	260	100										
COc1ccccc1N1CCN(CCCCNC(=O)c2ccc(-c3ccccc3)cc2)CC1	570	0.22	27		5.6		0.9	180				790	2.8	0.58	0.16	inhibition (D(2) dopamine receptor [19]): Active
CCCN(CCCCNC(=O)c1ccccc1)C1Cc2ccccc2C1							2.7	250	93							
CCCN(CCC)[C@H]1CCn2nccc2C1	53000	31	380	270	5100	410	150	420	2.8	14	4.6	8100	840	420	45	
CCCN(CCCCNC(=O)c1ccc(-c2ccccc2)cc1)[C@@H]1CCn2nccc2C1		15				300	19	3700	190	6.3	49	1400	240	43	15	EC50 (D(3) dopamine receptor [18]): 51 nM
CCCN(CCCCNC(=O)c1ccc(-c2ccccc2)cc1)C1CCn2ncc(C=O)c2C1 (centres undefined)	23000	39	6300	4700	3800	8400										
